From ChEMBL document CHEMBL4411328, “Synthesis and Structural/Functional Characterization of Selective M14 Metallocarboxypeptidase Inhibitors Based on Phosphinic Pseudopeptide Scaffold: Implications on the Design of Specific Optical Probes” (J Med Chem, 2019)
Calls of active or inactive are those of the source. The rule behind the calls is not given here.

Columns and labels:
Carboxypeptidase A2 = target: T1, Carboxypeptidase A2 (Homo sapiens, UniProt P48052); assay: Inhibition of human CPA2 using AAFP as substrate preincubated for 45 mins to 2 hrs measured at 30 sec intervals for 15 mins by UV/vis-spectrophotometry
T1 sequence (P48052 whole entry): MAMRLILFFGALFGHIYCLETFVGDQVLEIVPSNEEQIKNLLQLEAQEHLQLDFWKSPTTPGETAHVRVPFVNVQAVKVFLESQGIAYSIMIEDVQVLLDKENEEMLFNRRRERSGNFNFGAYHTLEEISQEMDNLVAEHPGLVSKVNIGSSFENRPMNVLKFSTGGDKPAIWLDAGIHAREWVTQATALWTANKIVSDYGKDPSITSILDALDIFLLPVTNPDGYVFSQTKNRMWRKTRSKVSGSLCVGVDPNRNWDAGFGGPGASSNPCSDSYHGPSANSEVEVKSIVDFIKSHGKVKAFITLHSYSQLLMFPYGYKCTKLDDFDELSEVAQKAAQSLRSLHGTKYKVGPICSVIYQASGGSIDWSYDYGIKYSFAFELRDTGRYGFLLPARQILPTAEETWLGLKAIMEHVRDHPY
Method in brief: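 hCPA2 was used at 3.0x10-8 M with AAFP substrate at 1.0x10-4 M, read at 355 nm, in 20 mM Tris-HCl pH 7.5, 500 mM NaCl, 1% DMSO, 0.05% Brij-35. After a 45 min preincubation at 37 °C, initial rates were followed at 30 sec intervals for 15 min, in triplicate. Kiapp was fitted by the tight-binding equation.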

Carboxypeptidase A4 = target: T2, Carboxypeptidase A4 (Homo sapiens, UniProt Q9UI42); assay: Inhibition of human CPA4 using AAFP as substrate preincubated for 45 mins to 2 hrs measured at 30 sec intervals for 15 mins by UV/vis-spectrophotometry
T2 sequence (Q9UI42 whole entry): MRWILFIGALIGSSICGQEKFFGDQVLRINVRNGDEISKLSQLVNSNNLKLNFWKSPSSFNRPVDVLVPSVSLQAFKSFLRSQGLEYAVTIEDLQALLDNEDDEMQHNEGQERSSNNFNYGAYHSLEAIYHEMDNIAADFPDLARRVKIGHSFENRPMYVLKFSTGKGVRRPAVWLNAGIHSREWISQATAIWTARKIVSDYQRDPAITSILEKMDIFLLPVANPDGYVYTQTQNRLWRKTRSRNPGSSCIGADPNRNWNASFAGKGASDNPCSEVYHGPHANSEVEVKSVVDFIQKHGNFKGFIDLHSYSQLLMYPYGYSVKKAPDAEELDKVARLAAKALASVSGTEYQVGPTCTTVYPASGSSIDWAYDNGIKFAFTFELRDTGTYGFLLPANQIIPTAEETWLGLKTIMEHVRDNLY
Method in brief: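 Enzyme was hCPA4 at 4.3x10-8 M, with 1.0x10-4 M AAFP and detection at 355 nm. Inhibitor and enzyme were preincubated 45 min at 37 °C, then initial velocities were taken over 15 min (30 sec reads), in triplicate. Kiapp was obtained from the tight-binding fit.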

[1] = target: T3, Carboxypeptidase D (Homo sapiens) (UniProt O75976); assay: Inhibition of human CPD at 1 nM to 1 mM using AAFA as substrate preincubated for 45 mins to 2 hrs measured at 30 sec intervals for 15 mins by UV/vis-spectrophotometry
T3 sequence (whole entry): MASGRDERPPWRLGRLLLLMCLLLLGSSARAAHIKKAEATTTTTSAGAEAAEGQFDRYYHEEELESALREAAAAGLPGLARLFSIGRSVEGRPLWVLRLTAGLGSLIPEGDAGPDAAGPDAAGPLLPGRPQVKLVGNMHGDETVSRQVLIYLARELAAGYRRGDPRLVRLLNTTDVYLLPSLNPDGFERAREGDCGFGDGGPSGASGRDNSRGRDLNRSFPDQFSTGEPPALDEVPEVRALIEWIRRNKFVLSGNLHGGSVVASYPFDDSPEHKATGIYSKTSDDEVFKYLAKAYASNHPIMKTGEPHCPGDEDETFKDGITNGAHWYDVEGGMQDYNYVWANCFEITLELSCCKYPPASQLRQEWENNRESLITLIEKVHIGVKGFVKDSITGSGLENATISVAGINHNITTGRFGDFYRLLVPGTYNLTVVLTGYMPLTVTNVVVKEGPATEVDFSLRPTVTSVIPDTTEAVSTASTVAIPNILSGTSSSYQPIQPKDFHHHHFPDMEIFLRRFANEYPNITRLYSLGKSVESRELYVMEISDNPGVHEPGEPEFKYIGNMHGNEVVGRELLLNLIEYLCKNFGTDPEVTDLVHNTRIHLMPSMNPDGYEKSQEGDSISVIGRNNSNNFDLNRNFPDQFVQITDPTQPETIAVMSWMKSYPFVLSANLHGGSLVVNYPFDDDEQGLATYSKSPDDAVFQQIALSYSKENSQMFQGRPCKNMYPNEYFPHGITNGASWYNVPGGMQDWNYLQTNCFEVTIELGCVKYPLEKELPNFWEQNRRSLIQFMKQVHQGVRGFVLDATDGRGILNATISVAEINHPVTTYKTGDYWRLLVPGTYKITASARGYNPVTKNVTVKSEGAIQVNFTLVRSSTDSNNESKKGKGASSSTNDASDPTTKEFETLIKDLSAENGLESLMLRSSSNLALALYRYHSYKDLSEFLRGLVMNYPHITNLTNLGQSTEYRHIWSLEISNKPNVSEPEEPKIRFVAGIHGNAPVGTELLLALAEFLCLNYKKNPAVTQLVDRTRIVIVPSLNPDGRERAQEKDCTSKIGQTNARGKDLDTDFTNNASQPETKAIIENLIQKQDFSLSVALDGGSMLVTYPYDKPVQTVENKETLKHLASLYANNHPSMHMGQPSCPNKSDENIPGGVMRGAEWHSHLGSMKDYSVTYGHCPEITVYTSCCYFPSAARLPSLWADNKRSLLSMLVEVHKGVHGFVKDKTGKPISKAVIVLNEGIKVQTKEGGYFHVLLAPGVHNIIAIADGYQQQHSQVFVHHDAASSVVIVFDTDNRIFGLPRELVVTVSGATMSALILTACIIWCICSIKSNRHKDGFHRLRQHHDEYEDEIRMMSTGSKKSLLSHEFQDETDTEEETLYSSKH
Method in brief: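 hCPD was used at 2.0x10-8 M with AAFA substrate at 1.0x10-4 M, monitored at 355 nm. Buffer was 20 mM Tris-HCl pH 7.5, 100 mM NaCl, 1% DMSO, 0.05% Brij-35. Preincubation was 45 min at 37 °C. Residual activity at a range of inhibitor concentrations was measured from initial rates (30 sec reads, 15 min), in triplicate. Kiapp came from the tight-binding fit.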

| Structure (SMILES) | Ki (Carboxypeptidase A2) [nM] | Ki (Carboxypeptidase A4) [nM] | inhibition [1] |
| --- | --- | --- | --- |
| CC(=O)N[C@@H](Cc1ccc(O)cc1)C(=O)N[C@@H](C)P(=O)(O)C[C@@H](CCc1ccccc1)C(=O)O | 1.7 | 2.6 | inactive |
| CC(=O)N[C@@H](CO)C(=O)N[C@@H](C)P(=O)(O)C[C@@H](CCc1ccccc1)C(=O)O | 13.8 | 60.6 | inactive |
| C[C@H](NC(=O)[C@H](Cc1ccc(O)cc1)NC(=O)COCCOCCNC(=O)CCOCCOCCOCCNC(=O)CCc1ccc(C(=C\C=C2\N(CCCCS(=O)(=O)O)c3ccc4c(S(=O)(=O)[O-])cc(S(=O)(=O)O)cc4c3C2(C)C)/C=C/C2=[N+](CCCCS(=O)(=O)O)c3ccc4c(S(=O)(=O)O)cc(S(=O)(=O)O)cc4c3C2(C)C)cc1)P(=O)(O)C[C@@H](CCc1ccccc1)C(=O)O | 5.3 | 5.7 | inactive |
| CC(=O)N[C@@H](CCCCN)C(=O)N[C@@H](C)P(=O)(O)C[C@@H](CCc1ccccc1)C(=O)O | 2.4 | 25.4 | inactive |
| C[C@H](NC(=O)[C@H](Cc1ccc(O)cc1)NC(=O)COCCOCCN)P(=O)(O)C[C@@H](CCc1ccccc1)C(=O)O | 7.8 | 5.4 | inactive |
| CC(=O)N1CCC[C@H]1C(=O)N[C@@H](C)P(=O)(O)C[C@@H](CCc1ccccc1)C(=O)O | 3.2 | 7.5 | inactive |
| CC(=O)N[C@@H](CC(C)C)C(=O)N[C@@H](Cc1ccccc1)P(=O)(O)C[C@@H](CCc1ccccc1)C(=O)O | 0.2 | 1.9 | inactive |
| CC(=O)NCCOCCOCC(=O)N[C@@H](Cc1ccc(O)cc1)C(=O)N[C@@H](C)P(=O)(O)C[C@@H](CCc1ccccc1)C(=O)O | 5.7 | 3.5 | inactive |
| CC(=O)N[C@@H](CC(C)C)C(=O)N[C@@H](C)P(=O)(O)C[C@@H](CCc1ccccc1)C(=O)O | 0.7 | 3.3 | inactive |
| CC(=O)N[C@@H](CCC(=O)O)C(=O)N[C@@H](C)P(=O)(O)C[C@@H](CCc1ccccc1)C(=O)O | 4.6 | 38.6 | inactive |
